Experimental data published in PubChem BioAssay.
Activity calls are given as the source filed them.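 The calls were made as follows: active = duplicate-averaged activation above buffer control mean plus 5 SD of those controls; inactive = the rest.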

Test: nonspecific flux increase, KCNQ1-free cells – parental CHO cells, counter-screen for KCNQ1 potentiator project (AID 493006);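 as to activation: fluorescence ratio of max minus min over baseline after K+ and Tl+ depolarization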
Settings: parental CHO-K1 cells, FluxOR thallium flux, at 10 µM; active compounds read high
How it was run: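 Benchmarks – buffer and R-L3 controls · Assay system – untransfected host CHO-K1 cells with FluxOR thallium dye · Measure – fluorescence change ratio scaled 0% buffer, 100% R-L3 · Technique – kinetic thallium-flux fluorescence · Timing – overnight 37 °C plating, 90 min RT dye, 20 min compound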

SMILES | outcome | activation
COc1ccccc1OCCc1nnc(N)s1 | inactive | 
O=C(Nc1cccc2cccnc12)c1ccc(Br)o1 | inactive | 
CC(=O)c1c(N2CCCC2)[nH]c(-c2ccccc2)nc1=S | inactive | 
CCOc1ccc(NC(=O)CN(C)C(=O)c2c(-c3c(F)cccc3Cl)noc2C)cc1OCC | inactive | 
C/C(=N/NC(=O)c1cc(C2CC2)[nH]n1)c1cccs1 |  | 150% (active)
Cc1cccc(C)c1NC(=S)NC(=O)c1ccc(Br)o1 |  | 394% (active)
O=C(CC(=O)c1ccccc1O)c1cccc(F)c1 |  | 164% (active)
O=C(c1ccco1)N1CCN(S(=O)(=O)c2ccc(F)cc2)CC1 | inactive | 
Cc1ccnc(NS(=O)(=O)c2ccc(NC(=O)C34CC5CC(CC(C5)C3)C4)cc2)n1 | inactive | 
CCc1ccc2[nH]c(O)c(N=Nc3nc(-c4ccccc4)cs3)c2c1 |  | 186% (active)
Cc1cccc(C(=O)Oc2csc(=S)n2C(=O)c2cccc(C)c2)c1 |  | 139% (active)
CC1SCC(=NOCc2c(Cl)cccc2Cl)CS1 (centres undefined) | inactive | 
CCC1CCCCN1C(=S)NC(=O)c1cccs1 (centres undefined) |  | 470% (active)
COc1ccc(/C=C2/S/C(=N/N=C3\CC4CCC3(C)C4(C)C)NC2=O)cc1 (centres undefined) | inactive | 
Cn1ncc2c(O/N=C(\N)c3ccc(C(F)(F)F)cc3)ncnc21 | inactive | 
CCOC(=O)c1c(NC(=S)NCC2CCCO2)sc(C)c1C (centres undefined) | inactive | 
O=C(NCc1ccccc1)c1onc(CSc2ccc(F)cc2)c1C(=O)NCCCN1CCOCC1 | inactive | 
CCCCC(Nc1ncnc2ccccc12)C(=O)O (centres undefined) | inactive | 
C=CCn1c(N)c(C(=O)Nc2ccc(C)cc2)sc1=S | inactive | 
